Legend:
Settings in all cases: stereoisomer not certain
UniProt Q8VGM2 = target: T1, UniProt Q8VGM2
T1 sequence (whole entry): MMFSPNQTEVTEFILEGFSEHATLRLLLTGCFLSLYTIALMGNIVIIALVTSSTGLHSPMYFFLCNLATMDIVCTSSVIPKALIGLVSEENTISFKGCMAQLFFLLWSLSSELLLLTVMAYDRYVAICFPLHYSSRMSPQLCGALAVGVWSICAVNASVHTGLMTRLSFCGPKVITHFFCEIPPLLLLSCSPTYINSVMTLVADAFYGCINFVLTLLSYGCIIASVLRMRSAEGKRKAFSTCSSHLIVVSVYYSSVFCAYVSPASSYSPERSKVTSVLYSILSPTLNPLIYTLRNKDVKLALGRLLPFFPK
Procedure, shortened: (§1)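 Transient luciferase assays in mammalian cell lines were common, though methods varied by source. The values come from published papers and their supplementary material, with extra details from the original authors when needed. Responsive refers to a measured signal the original authors judged statistically different from baseline, and non-responsive (inactive) to the remainder.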

UniProt Q8VGP6 = target: T2, UniProt Q8VGP6
T2 sequence (whole entry): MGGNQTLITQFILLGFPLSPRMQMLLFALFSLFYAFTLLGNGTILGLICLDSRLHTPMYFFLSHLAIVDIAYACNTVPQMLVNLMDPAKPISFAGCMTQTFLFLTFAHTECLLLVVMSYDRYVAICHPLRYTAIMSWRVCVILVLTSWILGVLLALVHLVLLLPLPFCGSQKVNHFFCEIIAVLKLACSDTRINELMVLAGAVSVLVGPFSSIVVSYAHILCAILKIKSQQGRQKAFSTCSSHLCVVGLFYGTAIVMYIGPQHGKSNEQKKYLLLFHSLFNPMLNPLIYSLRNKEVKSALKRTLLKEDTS
Procedure, shortened: as §1

UniProt Q8VGQ3 = target: T3, UniProt Q8VGQ3
T3 sequence (whole entry): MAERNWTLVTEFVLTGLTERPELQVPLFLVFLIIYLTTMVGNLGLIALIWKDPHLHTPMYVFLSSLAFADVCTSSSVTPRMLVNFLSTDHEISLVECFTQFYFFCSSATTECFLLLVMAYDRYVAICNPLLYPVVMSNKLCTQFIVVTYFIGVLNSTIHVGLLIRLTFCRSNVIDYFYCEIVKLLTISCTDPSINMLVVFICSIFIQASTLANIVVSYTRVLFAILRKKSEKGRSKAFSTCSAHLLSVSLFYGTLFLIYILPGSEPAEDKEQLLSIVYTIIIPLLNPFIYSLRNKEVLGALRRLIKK
Procedure, shortened: as §1

UniProt Q8VGT4 = target: T4, UniProt Q8VGT4
T4 sequence (whole entry): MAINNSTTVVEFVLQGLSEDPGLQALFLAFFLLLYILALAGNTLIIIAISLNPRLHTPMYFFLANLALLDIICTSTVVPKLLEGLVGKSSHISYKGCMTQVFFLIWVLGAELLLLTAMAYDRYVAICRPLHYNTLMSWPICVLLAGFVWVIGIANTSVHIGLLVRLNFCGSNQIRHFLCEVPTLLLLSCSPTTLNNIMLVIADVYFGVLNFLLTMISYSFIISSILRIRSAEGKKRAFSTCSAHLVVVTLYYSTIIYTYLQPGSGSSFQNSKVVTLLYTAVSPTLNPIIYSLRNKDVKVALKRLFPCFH
Procedure, shortened: as §1

UniProt Q8VGU3 = target: T5, UniProt Q8VGU3
T5 sequence (whole entry): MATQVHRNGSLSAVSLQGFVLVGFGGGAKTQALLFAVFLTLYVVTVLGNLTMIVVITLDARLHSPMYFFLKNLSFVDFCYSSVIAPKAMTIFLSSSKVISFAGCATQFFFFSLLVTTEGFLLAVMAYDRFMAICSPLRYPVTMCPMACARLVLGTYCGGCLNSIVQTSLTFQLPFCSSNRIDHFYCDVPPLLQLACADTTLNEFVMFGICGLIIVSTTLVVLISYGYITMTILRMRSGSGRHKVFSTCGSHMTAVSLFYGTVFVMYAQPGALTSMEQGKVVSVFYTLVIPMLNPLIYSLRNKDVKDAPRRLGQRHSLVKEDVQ
Procedure, shortened: as §1

UniProt Q8VGV1 = target: T6, UniProt Q8VGV1
T6 sequence (whole entry): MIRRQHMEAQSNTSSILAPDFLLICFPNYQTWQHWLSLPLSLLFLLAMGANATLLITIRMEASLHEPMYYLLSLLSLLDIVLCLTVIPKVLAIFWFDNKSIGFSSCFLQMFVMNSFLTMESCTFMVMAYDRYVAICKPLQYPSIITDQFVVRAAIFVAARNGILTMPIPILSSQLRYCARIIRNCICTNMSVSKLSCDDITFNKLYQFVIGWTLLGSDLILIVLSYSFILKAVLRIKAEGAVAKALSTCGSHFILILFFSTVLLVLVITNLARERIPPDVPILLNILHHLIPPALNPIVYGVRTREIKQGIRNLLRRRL
Procedure, shortened: as §1

UniProt Q8VGV7 = target: T7, UniProt Q8VGV7
T7 sequence (whole entry): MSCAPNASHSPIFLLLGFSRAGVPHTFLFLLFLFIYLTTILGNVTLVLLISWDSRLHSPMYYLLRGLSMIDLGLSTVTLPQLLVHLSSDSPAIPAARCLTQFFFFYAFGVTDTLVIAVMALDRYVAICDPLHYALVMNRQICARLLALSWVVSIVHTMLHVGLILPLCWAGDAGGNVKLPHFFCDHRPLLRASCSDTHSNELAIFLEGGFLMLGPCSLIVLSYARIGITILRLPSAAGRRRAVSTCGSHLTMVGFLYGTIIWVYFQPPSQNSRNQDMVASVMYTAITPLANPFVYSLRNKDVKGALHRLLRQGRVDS
Procedure, shortened: as §1

UniProt Q8VGX3 = target: T8, UniProt Q8VGX3
T8 sequence (whole entry): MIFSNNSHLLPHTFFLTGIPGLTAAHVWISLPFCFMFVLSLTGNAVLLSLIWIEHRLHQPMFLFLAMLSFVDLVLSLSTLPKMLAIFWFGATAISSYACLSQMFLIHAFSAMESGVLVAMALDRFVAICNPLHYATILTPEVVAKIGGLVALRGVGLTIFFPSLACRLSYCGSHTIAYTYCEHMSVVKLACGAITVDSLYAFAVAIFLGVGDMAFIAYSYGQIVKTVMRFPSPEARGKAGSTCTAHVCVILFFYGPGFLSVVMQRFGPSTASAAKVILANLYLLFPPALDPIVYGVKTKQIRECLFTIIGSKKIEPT
Procedure, shortened: as §1

UniProt Q8VGX5 = target: T9, UniProt Q8VGX5
T9 sequence (whole entry): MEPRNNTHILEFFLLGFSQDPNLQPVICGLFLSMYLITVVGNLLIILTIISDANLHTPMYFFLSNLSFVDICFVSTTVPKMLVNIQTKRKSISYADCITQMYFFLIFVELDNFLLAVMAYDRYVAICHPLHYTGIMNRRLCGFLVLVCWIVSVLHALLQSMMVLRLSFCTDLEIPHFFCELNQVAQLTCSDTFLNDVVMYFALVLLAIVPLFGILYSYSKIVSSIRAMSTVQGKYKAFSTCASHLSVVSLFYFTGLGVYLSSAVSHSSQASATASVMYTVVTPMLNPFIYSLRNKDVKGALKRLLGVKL
Procedure, shortened: as §1

UniProt Q8VGW5 = target: T10, UniProt Q8VGW5
T10 sequence (whole entry): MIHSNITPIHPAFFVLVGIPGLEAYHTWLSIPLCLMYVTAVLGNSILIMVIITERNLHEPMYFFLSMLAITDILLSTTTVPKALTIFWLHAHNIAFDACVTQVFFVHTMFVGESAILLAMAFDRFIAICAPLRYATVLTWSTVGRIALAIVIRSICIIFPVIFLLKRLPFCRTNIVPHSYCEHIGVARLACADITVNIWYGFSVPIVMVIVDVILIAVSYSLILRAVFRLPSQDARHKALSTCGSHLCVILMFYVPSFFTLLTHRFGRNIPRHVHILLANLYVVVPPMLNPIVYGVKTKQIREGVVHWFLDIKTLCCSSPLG
Procedure, shortened: as §1

Measured: odorant receptor agonist call

CCCCCCC(C)=O
not listed: UniProt Q8VGW5
inactive: all other assays above

CC(C)CCN
inactive: UniProt Q8VGU3 | UniProt Q8VGV7 | UniProt Q8VGX3 | UniProt Q8VGX5

CC(=O)C=CC1=C(C)CCCC1(C)C
inactive: UniProt Q8VGU3 | UniProt Q8VGV7 | UniProt Q8VGX3
active: UniProt Q8VGX5

CC(C)=CCCC(C)=CCOC(=O)C(C)C
inactive: UniProt Q8VGU3 | UniProt Q8VGV7 | UniProt Q8VGX3
active: UniProt Q8VGX5

CC(=O)OCc1ccc2c(c1)OCO2
inactive: UniProt Q8VGU3 | UniProt Q8VGV7 | UniProt Q8VGX3 | UniProt Q8VGX5

CCc1ccccc1O
inactive: UniProt Q8VGU3 | UniProt Q8VGV7 | UniProt Q8VGX3 | UniProt Q8VGX5

COc1cnccn1
inactive: UniProt Q8VGU3 | UniProt Q8VGV7 | UniProt Q8VGX3 | UniProt Q8VGX5

CCCCC=O
inactive: UniProt Q8VGU3 | UniProt Q8VGV7 | UniProt Q8VGX3 | UniProt Q8VGX5
active: UniProt Q8VGW5

CCCCOC(=O)C(C)OC(=O)CCC (centres undefined)
inactive: UniProt Q8VGM2 | UniProt Q8VGP6 | UniProt Q8VGQ3 | UniProt Q8VGT4 | UniProt Q8VGV1 | UniProt Q8VGX5

CCOC(=O)CC(C)C
inactive: UniProt Q8VGU3 | UniProt Q8VGV7 | UniProt Q8VGX3 | UniProt Q8VGX5

CCCC(C)=O
not listed: UniProt Q8VGU3 | UniProt Q8VGV7 | UniProt Q8VGX3
inactive: all other assays above

CCCCCCC(=O)[O-].[H+]
not listed: UniProt Q8VGU3 | UniProt Q8VGV7 | UniProt Q8VGX3
inactive: all other assays above

CCCC=O
active: UniProt Q8VGX5
inactive: UniProt Q8VGU3 | UniProt Q8VGV7 | UniProt Q8VGX3

C=C(C)C1CCC2(C)OC2C1 (centres undefined)
inactive: UniProt Q8VGU3 | UniProt Q8VGV7 | UniProt Q8VGX3 | UniProt Q8VGX5

C=CC(C)=CCC=C(C)CCC=C(C)C
inactive: UniProt Q8VGU3 | UniProt Q8VGV7 | UniProt Q8VGX3 | UniProt Q8VGX5

CC(C)CS
inactive: UniProt Q8VGU3 | UniProt Q8VGV7 | UniProt Q8VGX3 | UniProt Q8VGX5

CC1(C)CC(=O)CC(=O)C1
inactive: UniProt Q8VGU3 | UniProt Q8VGV7 | UniProt Q8VGX3 | UniProt Q8VGX5

OCCc1ccccc1
inactive: UniProt Q8VGU3 | UniProt Q8VGV7 | UniProt Q8VGX3
active: UniProt Q8VGX5

CCC(C(=O)O)c1ccccc1 (centres undefined)
inactive: UniProt Q8VGM2 | UniProt Q8VGP6 | UniProt Q8VGQ3 | UniProt Q8VGT4 | UniProt Q8VGV1 | UniProt Q8VGX5

C=C(C)C1CCC(C)C(=O)C1 (centres undefined)
active: UniProt Q8VGQ3 | UniProt Q8VGX5
not listed: UniProt Q8VGW5
inactive: all other assays above

CCCCCCCC(=O)[O-].[H+]
active: UniProt Q8VGV1
not listed: UniProt Q8VGU3 | UniProt Q8VGV7 | UniProt Q8VGX3
inactive: all other assays above

Cc1ccc(C(C)C)c(O)c1
active: UniProt Q8VGX3
inactive: UniProt Q8VGU3 | UniProt Q8VGV7 | UniProt Q8VGX5

COc1cc(C(=O)O)ccc1O
not listed: UniProt Q8VGW5
inactive: all other assays above

OCC=Cc1ccccc1
inactive: UniProt Q8VGU3 | UniProt Q8VGV7 | UniProt Q8VGX3 | UniProt Q8VGX5

CCN(CC)CC
inactive: UniProt Q8VGU3 | UniProt Q8VGV7 | UniProt Q8VGX3 | UniProt Q8VGX5

CCCCCOC(=O)CCC
inactive: UniProt Q8VGU3 | UniProt Q8VGV7 | UniProt Q8VGX3 | UniProt Q8VGX5

Cc1ccc(OC(=O)C(C)C)cc1
inactive: UniProt Q8VGU3 | UniProt Q8VGV7 | UniProt Q8VGX3 | UniProt Q8VGX5

C1CCOCC1
inactive: UniProt Q8VGU3 | UniProt Q8VGV7 | UniProt Q8VGX3 | UniProt Q8VGX5

CCC=CCCC=CC=O
inactive: UniProt Q8VGU3 | UniProt Q8VGV7 | UniProt Q8VGX3 | UniProt Q8VGX5

CC1CC=CCCCCCCCCCC(=O)C1 (centres undefined)
inactive: UniProt Q8VGU3 | UniProt Q8VGV7 | UniProt Q8VGX3 | UniProt Q8VGX5

Cc1ccccc1OC(=O)C(C)C
inactive: UniProt Q8VGU3 | UniProt Q8VGV7 | UniProt Q8VGX3 | UniProt Q8VGX5

C=C(C)C1CC=C(C)CC1 (centres undefined)
active: UniProt Q8VGX3
inactive: UniProt Q8VGU3 | UniProt Q8VGV7 | UniProt Q8VGX5

CCCCCCCCCCCO
inactive: UniProt Q8VGU3 | UniProt Q8VGV7 | UniProt Q8VGX3 | UniProt Q8VGX5

COc1nccnc1C
inactive: UniProt Q8VGU3 | UniProt Q8VGV7 | UniProt Q8VGX3 | UniProt Q8VGX5

CCCCCC(C=O)=Cc1ccccc1
inactive: UniProt Q8VGU3 | UniProt Q8VGV7 | UniProt Q8VGX3 | UniProt Q8VGX5
